Experimental findings from ChEMBL document CHEMBL3286310, “Synthesis and biological evaluation of novel N-aryl maleimide derivatives clubbed with α-hydroxyphosphonates” (2014) are described below.

For orientation: MIC means the lowest concentration found to suppress growth.

Format in all cases: functional
Assay [1] deals with Candida albicans. In words: Antimicrobial activity against Candida albicans MTCC 277 after 24 hrs by NCCLS M7-A5 method. Conditions: MTCC 277, 24 h. Put shortly:
(§1)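 MIC by agar dilution on Mueller-Hinton agar plates, following NCCLS M7-A5. MIC was taken as the lowest concentration with no visible growth after 24 h incubation at 37 °C.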

Assay [2] has as its system Escherichia coli. In words: Antimicrobial activity against Escherichia coli ATCC 25922 at 100 ug/disc after 24 hrs by agar cup plate method. Particulars: ATCC 25922, 24 h, read-out: DIZ. Put shortly: (§2)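 Agar cup plate diffusion with bacterial inocula reseeded in Mueller-Hinton broth for 24 h at 37 °C. Compounds diluted in DMF, with DMF alone as control and streptomycin as standard. Inhibition-zone diameter read by caliper, each zone measured three times and averaged.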

In assay [3] the test system is Candida albicans. The experiment in a line: Antimicrobial activity against Candida albicans MTCC 277 at 100 ug/disc after 48 hrs by agar cup plate method. Particulars: MTCC 277, 48 h, read-out: DIZ. A digest of the protocol: (§3)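 Agar cup plate diffusion with fungal inocula reseeded in Czapek Dox broth for 48 h at 25 °C. Compounds diluted in DMF, with DMF alone as control and griseofulvin as standard. Inhibition-zone diameter read by caliper, each zone measured three times and averaged.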

The subject of assay [4] is Aspergillus niger. The experiment in a line: Antimicrobial activity against Aspergillus niger MCIM 545 at 100 ug/disc after 48 hrs by agar cup plate method. Conditions: MCIM 545, 48 h, read-out: DIZ. Put shortly:
as §3

Assay [5] has as its system Aspergillus clavatus. The experiment in a line: Antimicrobial activity against Aspergillus clavatus MTCC 1323 at 100 ug/disc after 48 hrs by agar cup plate method. Particulars: MTCC 1323, 48 h, read-out: DIZ. A digest of the protocol:
as §3

Assay [6] has as its system Aspergillus clavatus. In words: Antimicrobial activity against Aspergillus clavatus MTCC 1323 after 24 hrs by NCCLS M7-A5 method. Particulars: MTCC 1323, 24 h. Put shortly:
as §1

For assay [7], the system named is Candida tropicalis. The experiment in a line: Antimicrobial activity against Candida tropicalis MTCC 184 after 24 hrs by NCCLS M7-A5 method. Particulars: MTCC 184, 24 h. A digest of the protocol: as §1
The subject of assay [8] is Candida tropicalis. The experiment in a line: Antimicrobial activity against Candida tropicalis MTCC 184 at 100 ug/disc after 48 hrs by agar cup plate method. Conditions: MTCC 184, 48 h, read-out: DIZ. Put shortly: as §3
The test system of assay [9] is Escherichia coli. The experiment in a line: Antimicrobial activity against Escherichia coli ATCC 25922 after 24 hrs by NCCLS M7-A5 method. Conditions: ATCC 25922, 24 h. A digest of the protocol:
as §1

Assay [10] concerns Bacillus subtilis. In words: Antimicrobial activity against Bacillus subtilis NCIM 2250 after 24 hrs by NCCLS M7-A5 method. Particulars: NCIM 2250, 24 h. A digest of the protocol:
as §1

Assay [11] deals with Bacillus subtilis. The experiment in a line: Antimicrobial activity against Bacillus subtilis NCIM 2250 at 100 ug/disc after 24 hrs by agar cup plate method. Conditions: NCIM 2250, 24 h, read-out: DIZ. Put shortly: as §2
Assay [12] relates to Aspergillus niger. In words: Antimicrobial activity against Aspergillus niger MCIM 545 after 24 hrs by NCCLS M7-A5 method. Particulars: MCIM 545, 24 h. Put shortly:
as §1

Values after ≈ are worked out from the molar mass of the structure shown.

With `CCOP(=O)(OCC)C(O)C1=C(N(C)C)C(=O)N(c2ccc(Br)cc2)C1=O` (stereo unspecified), the minimum inhibitory concentration (MIC) with Candida albicans [1] came out at 25 mg/L (≈ 54.2 µM); in the assay with Aspergillus clavatus [6] it was 20 mg/L (≈ 43.4 µM); against Candida tropicalis [7], 15 mg/L (≈ 32.5 µM); against Escherichia coli [9] it was 25 mg/L (≈ 54.2 µM); against Bacillus subtilis [10] it was 20 mg/L (≈ 43.4 µM); with Aspergillus niger [12], 20 mg/L (≈ 43.4 µM). Also, the zone of inhibition at 100 µg/disc in the assay on Escherichia coli [2] was found to be 13.1 mm; with Candida albicans [3], 13.8 mm; with Aspergillus niger [4], 15.5 mm; in the assay on Aspergillus clavatus [5] it was 16.4 mm; with Candida tropicalis [8] it was 16.8 mm; with Bacillus subtilis [11], 15.1 mm.
With `CCOP(=O)(OCC)C(O)C1=C(N(C)C)C(=O)N(c2ccccc2)C1=O` (stereo unspecified), the zone of inhibition at 100 µg/disc in the assay with Escherichia coli [2] was found to be 13.2 mm; with Aspergillus clavatus [5] it was 16.3 mm; in the assay with Candida tropicalis [8] it was 16.1 mm; in the assay on Bacillus subtilis [11], 13.4 mm. Also, the MIC against Aspergillus clavatus [6] was found to be 20 mg/L (≈ 52.3 µM); against Candida tropicalis [7] it was 20 mg/L (≈ 52.3 µM); with Escherichia coli [9], 20 mg/L (≈ 52.3 µM); against Bacillus subtilis [10], 25 mg/L (≈ 65.4 µM).
Turning to `CN[C@@H]1[C@H](O[C@H]2[C@H](O[C@H]3[C@H](O)[C@@H](O)[C@H](N=C(N)N)[C@@H](O)[C@@H]3N=C(N)N)O[C@@H](C)[C@]2(O)C=O)O[C@@H](CO)[C@H](O)[C@H]1O` [STREPTOMYCIN], the zone of inhibition at 100 µg/disc in the assay with Escherichia coli [2] is 16.4 mm; in the assay with Bacillus subtilis [11], 16.2 mm. The minimum inhibitory concentration (MIC) with Escherichia coli [9] and in the assay with Bacillus subtilis [10] was 5 mg/L (≈ 8.6 µM) in each case.
With `CCOP(=O)(OCC)C(O)C1=C(N(C)C)C(=O)N(c2cccc(Cl)c2)C1=O` (stereo unspecified), the MIC was found to be 10 mg/L (≈ 24 µM) with Candida albicans [1]; 20 mg/L (≈ 48 µM) with Aspergillus clavatus [6]; 10 mg/L (≈ 24 µM) with Candida tropicalis [7]; 20 mg/L (≈ 48 µM) with Escherichia coli [9]; 10 mg/L (≈ 24 µM) against Bacillus subtilis [10]; 25 mg/L (≈ 60 µM) against Aspergillus niger [12]. In addition, the zone of inhibition at 100 µg/disc worked out at 13.5 mm in the assay with Escherichia coli [2]; 16.6 mm in the assay with Candida albicans [3]; 13.6 mm with Aspergillus niger [4]; 16.2 mm in the assay on Aspergillus clavatus [5]; 17.1 mm in the assay with Candida tropicalis [8]; 15.8 mm in the assay on Bacillus subtilis [11].
As for `CCOP(=O)(OCC)C(O)C1=C(N(C)C)C(=O)N(c2ccc(F)cc2)C1=O` (stereo unspecified), the MIC came to 15 mg/L (≈ 37.5 µM) with Candida albicans [1]; 10 mg/L (≈ 25 µM) in the assay on Aspergillus clavatus [6]; 15 mg/L (≈ 37.5 µM) against Candida tropicalis [7]; 10 mg/L (≈ 25 µM) with Escherichia coli [9]; 10 mg/L (≈ 25 µM) in the assay with Bacillus subtilis [10]; 15 mg/L (≈ 37.5 µM) with Aspergillus niger [12]. For the same molecule, the zone of inhibition at 100 µg/disc stood at 15.8 mm with Escherichia coli [2]; 16.5 mm with Candida albicans [3]; 16.4 mm in the assay on Aspergillus niger [4]; 17.3 mm in the assay with Aspergillus clavatus [5]; 16.7 mm in the assay with Candida tropicalis [8]; 15.6 mm in the assay on Bacillus subtilis [11].
`CCOP(=O)(OCC)C(O)C1=C(N(C)C)C(=O)N(c2ccc(Cl)cc2)C1=O` (stereo unspecified): the zone of inhibition at 100 µg/disc in the assay with Escherichia coli [2] came to 13.4 mm; in the assay on Aspergillus niger [4], 15.8 mm; with Candida tropicalis [8], 15.9 mm. Further, the minimum inhibitory concentration (MIC) came to 25 mg/L (≈ 60 µM) against Candida tropicalis [7], 25 mg/L (≈ 60 µM) in the assay on Escherichia coli [9] and 20 mg/L (≈ 48 µM) against Aspergillus niger [12].
For the molecule `CCOP(=O)(OCC)C(O)C1=C(N(C)C)C(=O)N(c2cccc(C(F)(F)F)c2)C1=O` (stereo unspecified), the minimal inhibitory concentration (MIC) with Candida albicans [1] amounted to 20 mg/L (≈ 44.4 µM); in the assay on Aspergillus clavatus [6], 10 mg/L (≈ 22.2 µM); in the assay with Candida tropicalis [7], 10 mg/L (≈ 22.2 µM); with Escherichia coli [9], 10 mg/L (≈ 22.2 µM); with Bacillus subtilis [10], 15 mg/L (≈ 33.3 µM); in the assay on Aspergillus niger [12] it was 15 mg/L (≈ 33.3 µM). Also, the zone of inhibition at 100 µg/disc in the assay on Escherichia coli [2] was 15.7 mm; in the assay with Candida albicans [3] it was 15.2 mm; with Aspergillus niger [4] it was 16.6 mm; with Aspergillus clavatus [5], 17.4 mm; in the assay with Candida tropicalis [8] it was 17.2 mm; in the assay on Bacillus subtilis [11], 15.4 mm.
In the case of `CCOP(=O)(OCC)C(O)C1=C(N(C)C)C(=O)N(c2ccccc2Cl)C1=O` (stereo unspecified), the MIC against Candida albicans [1] stood at 20 mg/L (≈ 48 µM); against Aspergillus clavatus [6] it was 15 mg/L (≈ 36 µM); in the assay on Candida tropicalis [7], 20 mg/L (≈ 48 µM); with Escherichia coli [9], 15 mg/L (≈ 36 µM); with Bacillus subtilis [10], 20 mg/L (≈ 48 µM); against Aspergillus niger [12], 15 mg/L (≈ 36 µM). Further, the zone of inhibition at 100 µg/disc with Escherichia coli [2] was found to be 15.4 mm; in the assay with Candida albicans [3], 15.1 mm; in the assay on Aspergillus niger [4] it was 16.6 mm; in the assay with Aspergillus clavatus [5] it was 16.8 mm; in the assay on Candida tropicalis [8] it was 16.2 mm; with Bacillus subtilis [11], 13.6 mm.
As to `COC1=CC(=O)C[C@@H](C)[C@]12Oc1c(Cl)c(OC)cc(OC)c1C2=O` [GRISEOFULVIN], the minimum inhibitory concentration (MIC) against Candida albicans [1], against Aspergillus clavatus [6], with Candida tropicalis [7] and against Aspergillus niger [12] was 5 mg/L (≈ 14.2 µM) in each case. The zone of inhibition at 100 µg/disc came to 16.8 mm in the assay with Candida albicans [3], 16.9 mm in the assay with Aspergillus niger [4], 17.6 mm with Aspergillus clavatus [5] and 17.3 mm in the assay on Candida tropicalis [8].
